From PubChem
UPR CHOP act – activators of apoptotic arm of unfolded protein response (CHOP); CHO-CHOP luciferase reporter, UPR activation, luminescence; percent of tunicamycin response over DMSO baseline; activation, % at 10 µM; 330,000 tested, 0.34% active; AID 449763;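 active means at 10 µM dose, activation of 40% or more, normalized to positive control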;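 further: 100% = tunicamycin at 10 µg/mL and 0% = DMSO alone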
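Test system: CHO-CHOP cells, stable luciferase reporter of PERK-eIF2a-CHOP signalling | Quantity: 500 CHO-CHOP cells per well | Buffer or medium: F12 plus 10% serum | Compound dosing: 10 µM single point, 0.5% DMSO | Schedule: 6 h compound treatment, 37 °C | Signal: Luciferase luminescence | Control set: Tunicamycin high control, DMSO low control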
hiPSC survival – enhancers of human iPSC single-cell survival; hiPSC single-cell survival, ATPlite luminescence; 100% = ROCK inhibitor wells, 0% = DMSO; survival enhancement, % at 20 µM; 360,000 tested, 0.044% active; in the data active means survival enhancement above about 18%;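 further: cells exposed to compounds for 16 hours before the ATP read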
XBP1 UPR activ – adaptive UPR (XBP1) activation; CHO-XBP1 luciferase reporter, IRE1-XBP1 UPR activation, luminescence; percent of tunicamycin response, DMSO as zero; activation, % at 20 µM; 330,000 tested, 0.33% active;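 active means versus positive control, 20 µM dose yields 30% or more activation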;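 further: 100% = tunicamycin at 10 µg/mL and 0% = DMSO only wells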
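Material – CHO cell line with stable XBP1 luciferase reporter · Buffer or medium – F12 plus 10% FBS · Compound – single point, 20 µM final compound, 1% DMSO · Schedule – 16-18 h cell attachment at 37 °C, then 6 h compound exposure · Signal – Steady-Glo luminescence read · Benchmarks – high control tunicamycin 10 µg/mL final, low control DMSO vehicle only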
Cardio protect – protects H9c2 cardiomyocytes from peroxide injury; protection from H2O2 cell death, % at 20 µM; 360,000 tested, 0.63% active; AID 588492; H2O2 injury protection, ATPLite, 2 h;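 active means compounds giving at least 50% protection of heart cells from peroxide-induced death in the single-dose screen, raw or plate-pattern-corrected value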;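 further: 0% = DMSO wells with peroxide and 100% = DMSO wells without peroxide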
CHOP inh – inhibitors of CHOP induction in ER stress response. CHO-K1 CHOP-promoter luciferase, tunicamycin-induced, 15-18 h. inhibition, % at 10 µM. 220,000 tested, 3.8% active;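 active means compounds that reduced the stress-induced luciferase reporter signal by more than about 70% of percent inhibition, limit read from the data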;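 further: 0% = tunicamycin plus vehicle and 100% = wells without tunicamycin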
Starred values were filed as active, the others as inactive; · = no result given. Many of the other results were omitted from the sample, so hits are more common in it than they were.

SMILES	UPR CHOP act	hiPSC survival	XBP1 UPR activ	Cardio protect	CHOP inh
O=C(NC1CC1)C1CC(=O)N(c2ccccc2)C1 (stereo not given)	1	0	-5	2	·
CC(C)(C)c1ccc(S(=O)(=O)Nc2ccc(Cc3ccncc3)cc2)cc1	4	-2	1	-26	79*
O=C(c1ccc(Cl)cc1)C(Cn1cncn1)C(Sc1ccccc1)c1ccccc1 (stereo not given)	1	-1	0	12	78*
C[C@@H]1COc2cc(N3CCC[C@@H]3CO)ccc2S(=O)(=O)N1	·	1	·	·	·
COc1ccccc1N1C(=O)CC(Sc2nccc(C)n2)C1=O (stereo not given)	0	-1	-2	6	-8
Cc1ccc(C(=O)NCc2nnc(SCC(=O)Nc3sc4c(c3C#N)CCCC4)n2C)cc1	1	4	-3	8	67
Cc1nc(SCc2nc3c(F)cccc3[nH]2)c2oc3ccccc3c2n1	2	-2	4	9	·
CCCCCCn1c(C)nc2c(c1=O)c1nc3ccccc3nc1n2/N=C/c1ccco1	-1	2	3	90*	3
COc1ccc(-c2cc(C(F)(F)F)nc(S(=O)(=O)CCC(=O)N3CCOCC3)n2)cc1	1	-3	-2	-22	-28
Cc1ccc2[nH]c3c(N4CCc5ccccc5C4)ncnc3c2c1	10	2	6	-22	74*
Cc1ccccc1N(CC(=O)N/N=C/c1ccc(F)cc1)C(=O)c1ccccc1	3	-4	-1	-18	89*
O=C(c1ccccc1)c1ccc2nc(-c3ccco3)c(-c3ccco3)nc2c1	8	0	-1	-19	72*
O=C(CCCN1C(=O)/C(=C/c2ccccc2Cl)SC1=S)NNC(=O)c1ccccc1	-3	-1	-3	-5	86*
CCOC(=O)c1cnc(SC)nc1N	1	0	-1	11	-9
O=C(COC(=O)CSc1ccccc1)NC1CCS(=O)(=O)C1 (stereo not given)	·	-2	·	-2	·
CC(C)Oc1ccc(C(=O)Nc2ccc(N3CCCC3)cc2)cc1	-2	1	-2	-6	73*
Nn1cnc2c(c1=O)C1(CCCCC1)Cc1ccccc1-2	6	3	-4	4	34
CCOC(=O)C1=CCC(c2ccc(CC)cc2)N(S(=O)(=O)c2ccc(C)cc2)C1 (stereo not given)	·	-1	·	-6	·
COc1cc(NC(=O)c2ccco2)ccc1NC(=O)C(C)C	-2	-2	2	-2	80*
O=C(CSc1cccc(C(F)(F)F)c1)N1CCN(S(=O)(=O)c2ccccc2)CC1	0	-2	-6	1	81*
COC(=O)CSc1nnc(-c2sc3ccccc3c2Cl)o1	-6	-2	-3	-12	70*
O=C(Nc1cccc(Cl)c1)c1ccc2sc([C@H]3C[C@H](O)[C@@H](CO)O3)nc2c1	·	2	·	12	·
COc1cc(-c2cc(C(=O)Nc3ccc(O)cc3)c3ccccc3n2)cc(OC)c1OC	1	0	4	18	20
COCc1cc(C)nc(NC2CCCCC2)c1C#N	-2	0	0	-9	82*
CCC(C)[C@H]1CNC(=O)C(=O)N1CC1CCCCC1 (stereo not given in full)	·	-2	·	·	·
SMILES	UPR CHOP act	hiPSC survival	XBP1 UPR activ	Cardio protect	CHOP inh
CCOC(=O)C1=C(C)NC(C)=C(C(=O)OC)C1c1ccco1 (stereo not given)	3	0	3	8	2
Cc1cccnc1C(NC(=O)C1CCN(CCCOc2ccccc2)CC1)c1ccc(F)cc1 (stereo not given)	·	-1	·	2	·
COc1ccc(CN2C(=O)C(CC(=O)NCc3ccco3)CC(C(=O)N(C(C)C)C(C)C)=C2C)cc1 (stereo not given)	·	-2	·	-6	·
Cc1cc(N=Cc2c(O)n(-c3ccc4c(c3)OCO4)c(=O)c3ccccc23)ccn1	1	-2	-1	16	94*
CCOC(=O)c1ccc(NC(=O)Cc2coc3cc4c(cc23)CCC4)cc1	-1	4	-1	-26	77*
CCOC(=O)CSC1=C(C#N)C(c2ccccc2OCC)C(C#N)C(=O)N1 (stereo not given)	-2	-2	8	-5	52
CCn1c(O)c(/C=C2\C=Nc3ccccc32)sc1=Nc1ccccc1	2	-1	9	-13	79*
C/C=C/C(O)c1ccc2ccccc2c1 (stereo not given)	1	·	3	·	·
COc1ccc(N=Cc2cc(Cl)ccc2O)cc1Cl	1	-1	4	72*	14
c1cc(-c2ccc(N3CCOCC3)cc2)n2ccnc2c1	·	-1	·	-9	·
NC(=O)c1cccn1-c1ncc(C(F)(F)F)cc1Cl	-1	0	-3	-8	7
Nc1nccc(-c2ccc(-n3cnc4ccccc43)cc2)n1	5	0	2	2	57
Cc1ccc(Nc2nc(CSc3nnc(-c4cccs4)o3)cs2)cc1	5	1	3	-26	86*
CC(=O)Oc1c(-c2ccc(Br)o2)oc2ccccc2c1=O	1	0	-1	58*	·
C=CCN(CC=C)Cc1cc(=O)oc2ccccc12	·	0	·	0	·
COC(=O)C1=C(N)Oc2cc(C)n(CCCn3ccnc3)c(=O)c2C1c1ccc(Cl)cc1 (stereo not given)	0	6	-7	5	77*
N#Cc1cc2cc3c(cc2nc1SCC(=O)OC1CCCCC1)OCO3	0	0	1	-11	79*
CCc1ccc(C(=O)c2cncc(Br)c2)cc1	2	3	1	-22	74*
Cc1ccc(-c2nc(CSCC(=O)NCCCN3CCOCC3)c(C)o2)cc1	-1	-3	0	2	20
COc1ccc(-c2nc3c(c(SCC(=O)N4CCOCC4)n2)Cc2c(CO)cnc(C)c2O3)cc1	4	0	2	77*	·
CC1(C(=O)NS(=O)(=O)C2CC2)CCCN(C(=O)c2cccc(OC(F)(F)F)c2)C1 (stereo not given)	·	4	·	6	·
